{"data": "Experimental data pooled from the literature", "organism": "Bacillus subtilis", "effect on": "microbial growth", "note": "Compare with care: the assays were run in different laboratories."}
{"SMILES": "CC1=NN(CNc2ccccc2[N+](=O)[O-])C(=O)C1=NNn1c(-c2ccccc2)nc2ccccc2c1=O", "test": "broth dilution", "setting": "24 h", "MIC": "50.4 µM"}
{"SMILES": "O=C(O)c1ccc(-n2cc(/C=N/Nc3cccc(Br)c3)c(-c3ccc(F)cc3)n2)cc1", "test system": "ATCC6623", "MIC": "12.5 µg/mL"}
{"SMILES": "O=C(O)CN1C(=O)/C(=C/c2ccc(-c3ccc(N(c4ccccc4)c4ccccc4)cc3)cc2)SC1=S", "test": "broth dilution", "test system": "ATCC6633", "MIC": "1.95 µg/mL"}
{"SMILES": "O=C(O)c1ccc(-n2cc(/C=N/Nc3ccc(F)cc3)c(-c3ccc(F)cc3)n2)cc1", "test system": "ATCC6623", "MIC": "25 µg/mL"}
{"SMILES": "O=C(O)CN1C(=O)/C(=C/c2c3ccccc3c(-c3ccc(N(c4ccccc4)c4ccccc4)cc3)c3ccccc23)NC1=S", "test": "broth dilution", "test system": "ATCC6633", "MIC": "> 1000 µg/mL"}
{"SMILES": "Clc1ccc(NCc2ccc(Oc3ccccn3)cc2)cc1", "MIC": "> 6.2 µg/mL"}
{"SMILES": "CN[C@H](CC(C)C)C(=O)N[C@H]1C(=O)N[C@@H](CC(N)=O)C(=O)N[C@H]2C(=O)N[C@H]3C(=O)N[C@H](C(=O)N[C@H](C(=O)O)c4cc(O)cc(O)c4-c4cc3ccc4O)[C@H](O)c3ccc(c(Cl)c3)Oc3cc2cc(c3O[C@@H]2O[C@H](CO)[C@@H](O)[C@H](O)[C@H]2O[C@H]2C[C@](C)(N)[C@H](O)[C@H](C)O2)Oc2ccc(cc2Cl)[C@H]1O", "test system": "ATCC6623", "MIC": "0.39 µg/mL"}
{"SMILES": "CCCCCCCCOC(=O)c1cc(O)c(O)c(O)c1", "test": "broth dilution", "test system": "ATCC6633", "MIC": "12.5 to 25 µM"}
{"SMILES": "O=C(O)CN1C(=O)/C(=C/c2ccc(-c3ccc(N(c4ccccc4)c4ccccc4)cc3)c3ccccc23)NC1=S", "test": "broth dilution", "test system": "ATCC6633", "MIC": "> 1000 µg/mL"}
{"SMILES": "CN[C@H](CC(C)C)C(=O)N[C@H]1C(=O)N[C@@H](CC(N)=O)C(=O)N[C@H]2C(=O)N[C@H]3C(=O)N[C@H](C(=O)N[C@H](C(=O)O)c4cc(O)cc(O)c4-c4cc3ccc4O)[C@H](O)c3ccc(c(Cl)c3)Oc3cc2cc(c3O[C@@H]2O[C@H](CO)[C@@H](O)[C@H](O)[C@H]2O[C@H]2C[C@](C)(N)[C@H](O)[C@H](C)O2)Oc2ccc(cc2Cl)[C@H]1O", "test": "broth dilution", "test system": "168", "MIC": "0.25 µg/mL"}
{"SMILES": "CN[C@H](CC(C)C)C(=O)N[C@H]1C(=O)N[C@@H](CC(N)=O)C(=O)N[C@H]2C(=O)N[C@H]3C(=O)N[C@H](C(=O)N[C@H](C(=O)O)c4cc(O)cc(O)c4-c4cc3ccc4O)[C@H](O)c3ccc(c(Cl)c3)Oc3cc2cc(c3O[C@@H]2O[C@H](CO)[C@@H](O)[C@H](O)[C@H]2O[C@H]2C[C@](C)(N)[C@H](O)[C@H](C)O2)Oc2ccc(cc2Cl)[C@H]1O", "test": "broth dilution", "test system": "ATCC6633", "MIC": "0.24 µg/mL"}
{"SMILES": "O=C(O)c1ccc(-n2cc(/C=N/Nc3cccc(Cl)c3F)c(-c3cccc(F)c3)n2)cc1", "test system": "ATCC6623", "MIC": "1.56 µg/mL"}
{"SMILES": "CN(C)[C@@H]1C(O)=C(C(N)=O)C(=O)[C@@]2(O)C(O)=C3C(=O)c4c(O)cccc4[C@@](C)(O)[C@H]3C[C@@H]12", "test system": "ATCC6633", "MIC": "2 µg/mL"}
{"SMILES": "O=C1NC(=S)S/C1=C\\c1ccc(-c2ccc(N(c3ccccc3)c3ccccc3)cc2)c2ccccc12", "test": "broth dilution", "test system": "ATCC6633", "MIC": "1000 µg/mL"}
{"SMILES": "CC1=NN(CNC(=O)c2ccccn2)C(=O)C1=NNn1c(-c2ccccc2)nc2ccccc2c1=O", "test": "broth dilution", "setting": "24 h", "MIC": "104 µM"}
{"SMILES": "Fc1ccccc1NCc1ccc(Oc2ccccn2)cc1", "MIC": "1.8 µg/mL"}
{"SMILES": "O=C(O)c1ccc(-n2cc(/C=N/Nc3cccc(Cl)c3)c(-c3cccc(F)c3)n2)cc1", "test system": "ATCC6623", "MIC": "12.5 µg/mL"}
{"SMILES": "CC1(C)S[C@@H]2[C@H](NC(=O)[C@H](N)c3ccccc3)C(=O)N2[C@H]1C(=O)O", "test": "broth dilution", "test system": "168", "MIC": "32 µg/mL"}
{"SMILES": "CCCCCCCCCCCCOC(=O)c1cc(O)c(O)c(O)c1", "test": "broth dilution", "test system": "ATCC6633", "MIC": "25 to 50 µM"}
{"SMILES": "O=C(O)c1cn(C2CC2)c2cc(N3CCNCC3)c(F)cc2c1=O", "MIC": "1.6 µg/mL"}
{"SMILES": "O=C(O)c1ccc(-n2cc(/C=N/Nc3cc(F)ccc3F)c(-c3ccc(F)cc3)n2)cc1", "test system": "ATCC6623", "MIC": "12.5 µg/mL"}
{"SMILES": "O=C(O)CN1C(=O)/C(=C/c2ccc(-c3ccc(N(c4ccccc4)c4ccccc4)cc3)cc2)NC1=S", "test": "broth dilution", "test system": "ATCC6633", "MIC": "3.9 µg/mL"}
{"SMILES": "CC(=O)NCN1N=C(C)C(=NNn2c(-c3ccccc3)nc3ccccc3c2=O)C1=O", "test": "broth dilution", "setting": "24 h", "MIC": "59.9 µM"}
{"SMILES": "CCCCC[P+](/C=C(/c1ccccc1)c1cc(Cl)ccc1OC)(CCCCC)CCCCC", "setting": "21 h", "MIC": "2 µM"}
{"SMILES": "C/C=C(\\C)c1cc(O)c(C)c(OC(=O)c2c(C)cc(O)c(Cl)c2O)c1", "test": "broth dilution", "test system": "BS01", "MIC": "4 µg/mL"}
{"SMILES": "C[n+]1c(/C=C/c2ccc(O)cc2)cc(/C=C2\\Sc3ccccc3N2CCCN2CCCC2)c2ccccc21.[I-]", "test": "broth dilution", "test system": "168", "MIC": "16 µg/mL"}
{"SMILES": "Brc1cccc(NCc2ccc(Oc3ccccn3)cc2)c1", "MIC": "> 6.2 µg/mL"}
{"SMILES": "CN[C@H](CC(C)C)C(=O)N[C@H]1C(=O)N[C@@H](CC(N)=O)C(=O)N[C@H]2C(=O)N[C@H]3C(=O)N[C@H](C(=O)N[C@H](C(=O)O)c4cc(O)cc(O)c4-c4cc3ccc4O)[C@H](O)c3ccc(c(Cl)c3)Oc3cc2cc(c3O[C@@H]2O[C@H](CO)[C@@H](O)[C@H](O)[C@H]2O[C@H]2C[C@](C)(N)[C@H](O)[C@H](C)O2)Oc2ccc(cc2Cl)[C@H]1O", "test": "broth dilution", "test system": "BS01", "MIC": "0.13 µg/mL"}
{"SMILES": "CO[C@H]1/C=C/O[C@@]2(C)Oc3c(C)c(O)c4c(O)c(c(/C=N/N5CCN(C)CC5)c(O)c4c3C2=O)NC(=O)/C(C)=C\\C=C\\[C@H](C)[C@H](O)[C@@H](C)[C@@H](O)[C@@H](C)[C@H](OC(C)=O)[C@@H]1C", "test": "broth dilution", "test system": "168", "MIC": "4 µg/mL"}
{"SMILES": "Cc1ccc(NCc2ccc(Oc3ccccn3)cc2)cc1", "MIC": "1.8 µg/mL"}
{"SMILES": "C[n+]1ccc(/C=C2\\Sc3ccccc3N2CCCN2CCCCC2)c2ccccc21.[I-]", "test": "broth dilution", "test system": "168", "MIC": "16 µg/mL"}
{"SMILES": "C[C@@H](O)[C@H]1C(=O)N2C(C(=O)O)=C(S[C@@H]3CN[C@H](C(=O)N(C)C)C3)[C@H](C)[C@H]12", "test": "broth dilution", "setting": "24 h", "MIC": "0.0625 µg/mL"}
{"SMILES": "CCCCCC[P+](/C=C(/c1ccccc1)c1cc(Cl)ccc1O)(CCCCCC)CCCCCC", "setting": "21 h", "MIC": "2 µM"}
{"SMILES": "O=C(Nc1ccc2c(c1)OC(F)(F)O2)Nc1ccc(Cl)c(C(F)(F)F)c1", "test system": "168", "MIC": "1 µM"}
{"SMILES": "CC1=NN(CNc2ccc(Cl)cc2)C(=O)C1=NNn1c(-c2ccccc2)nc2ccccc2c1=O", "test": "broth dilution", "setting": "24 h", "MIC": "103 µM"}
{"SMILES": "CSc1ccc(/C=C/c2cc(/C=C3\\Sc4ccccc4N3CCCN3CCCC3)c3ccccc3[n+]2C)cc1.[I-]", "test": "broth dilution", "test system": "168", "MIC": "16 µg/mL"}
{"SMILES": "O=C(O)c1ccc(-n2cc(/C=N/N(Cc3ccccc3)c3ccccc3)c(-c3cccc(F)c3)n2)cc1", "test system": "ATCC6623", "MIC": "1.56 µg/mL"}
{"SMILES": "CCCCC[P+](/C=C(/c1ccccc1)c1cc(Cl)ccc1O)(CCCCC)CCCCC", "setting": "21 h", "MIC": "~2 µM"}
{"SMILES": "Cc1ccccc1NCc1ccc(Oc2ccccn2)cc1", "MIC": "1.8 µg/mL"}
{"SMILES": "COc1cc(O)c2c(c1)/C=C/C[C@H](O)[C@H](O)C(=O)/C=C/C[C@H](C)OC2=O", "MIC": "> 500 µg/mL"}
{"SMILES": "C/C=C(\\C)c1cc(OC(=O)c2c(C)c(Cl)c(O)c(Cl)c2O)c(C)c(O)c1C(=O)O", "test": "broth dilution", "test system": "BS01", "MIC": "64 µg/mL"}
{"SMILES": "O=C1NC(=S)N/C1=C\\c1ccc(-c2ccc(N(c3ccccc3)c3ccccc3)cc2)c2ccccc12", "test": "broth dilution", "test system": "ATCC6633", "MIC": "> 1000 µg/mL"}
{"SMILES": "NC[C@H]1O[C@H](O[C@H]2[C@H](O)[C@@H](O[C@H]3O[C@H](CO)[C@@H](O)[C@H](N)[C@H]3O)[C@H](N)C[C@@H]2N)[C@H](O)[C@@H](O)[C@@H]1O", "MIC": "2 to 4 µg/mL"}
{"SMILES": "NC[C@H]1O[C@H](O[C@H]2[C@H](O)[C@@H](O[C@H]3O[C@H](CO)[C@@H](O)[C@H](N)[C@H]3O)[C@H](N)C[C@@H]2N)[C@H](N)C[C@@H]1O", "test system": "168", "MIC": "1.2 µg/mL"}
{"SMILES": "O=C(O)c1ccc(-n2cc(/C=N/Nc3ccc(Br)cc3)c(-c3cccc(F)c3)n2)cc1", "test system": "ATCC6623", "MIC": "12.5 µg/mL"}
{"SMILES": "Cc1cccc(NCc2ccc(Oc3ccccn3)cc2)c1", "MIC": "> 3.1 µg/mL"}
{"SMILES": "CCCC[P+](/C=C(/c1ccccc1)c1cc(Cl)ccc1OC)(CCCC)CCCC", "setting": "21 h", "MIC": "1 µM"}
